High-throughput results from PubChem.
Sampled rows, rich in hits. Any-hit rate of the full collection: about 2.3%.
STAT3 inh-1: STAT3 signaling inhibition. U3A cells, IL-6 STAT3-luciferase reporter, luminescence; host cell line lacks STAT1. inhibition, % at 5.5 µM. 190,000 compounds, 0.89% hits;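 active means inhibition above the mean inhibition across all screened compounds plus 3 SD, cut at about 44% in these data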;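 further: 0% = DMSO only wells and 100% = 100 µM nifuroxazide control wells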
PPC-1+TRAIL kill: kills PPC-1 cancer cells in the presence of TRAIL; PPC-1 cells + TRAIL, ATPLite viability luminescence; cell killing (% activity), % at 4 µM or 5 µM; AID 1443; 220,000 compounds, 0.41% hits;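 active means cell killing above 50% in the first pass at 4 µM, then a duplicate retest at 5 µM averaging 50% or more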;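 further: plate controls were cells with TRAIL plus DMSO for no effect and medium-only wells lacking cells for full effect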
C8 TRAIL sens: sensitizes caspase-8 expressing cells to TRAIL. NB7+C8 cells + TRAIL, ATPlite viability luminescence. inhibition (viability loss, TRAIL sensitization), % at 10 µM. 360,000 compounds, 1% hits. AID 624354;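 active means compounds causing at least 50% loss of cell viability in the single-dose screen, relative to plate controls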
HSP90 inh: inhibitors of HSP90 luciferase refolding in rabbit reticulocyte lysate. luciferase refolding luminescence, 3 h. inhibition, % at 5.6 µM. 290,000 compounds, 0.91% hits;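 active means inhibition above the screen-wide mean plus 3 SD, computed separately per campaign, cut at about 16% in these data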;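 further: 0% = DMSO wells and 100% = 60 µM geldanamycin wells; inhibitors lower the luminescence because luciferase stays unfolded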
STAT1 blocker: reduces IFN-gamma driven STAT1 reporter signal. NIH 3T3 STAT1-luciferase reporter, luminescence. inhibition, % at 5.5 µM. 200,000 compounds, 0.35% hits. AID 920;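 active means inhibition above a set limit, the mean inhibition across all tested compounds plus 3 SD, cut at about 34% in these data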;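 further: 0% = IFN-gamma with DMSO and 100% = IFN-gamma with 300 µM nifuroxazide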
STAT3 activator: increases IL-6 driven STAT3 reporter signal | U3A cells, IL-6 STAT3-luciferase reporter, luminescence; 100% = signal with IL-6 EC80 alone | activation (% of control), % at 5.6 µM | 190,000 compounds, 0.91% hits | AID 871;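 active means activation above the screen-wide mean of compound activation plus 3 SD, cut at about 130% in these data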;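 further: 0% = background luminescence of wells with medium and substrate only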
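Detection: reporter luminescence signal / Assay system: STAT1-lacking human U3A cells, STAT3 luciferase reporter / Incubation: compound pre-incubation 1 h before IL-6, then 6 h stimulation at 37 °C / Control set: IL-6-only high control / Read-out: % activation relative to IL-6 control / Probe or stimulus: Interleukin-6, 33 ng/mL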
STAT3 inh-2: STAT3 inhibition, confirmation assay; AID 1265; U3A cells, IL-6 STAT3 luciferase reporter, luminescence; cell line lacks STAT1; shares compounds with STAT3 inh-1; 1,200 compounds, 45% hits; inhibition, % at 5.7 µM;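 active means inhibition above the hit cutoff computed for the primary STAT3 screen, cut at about 44% in these data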;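 further: 0% = IL-6 plus DMSO and 100% = IL-6 plus nifuroxazide control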
NFkB inh STAT3ct: counter-screen for STAT3 inhibitors: NF-kappaB inhibition. HEK293T NF-kB luciferase reporter, TNF-alpha induced. 1,200 compounds, 36% hits. AID 1308. inhibition, % at 5.7 µM. shares compounds with STAT3 inh-1;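 active means inhibition above the mean of solvent-only control wells plus 3 SD, cutoff set per campaign, cut at about 13% in these data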;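 further: 0% = TNF-alpha with DMSO and 100% = TNF-alpha with MG high control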
STAT1 inh 2: counter-screen for STAT3 inhibitors: STAT1 inhibition. 1,200 compounds, 27% hits. NIH 3T3 STAT1-luciferase reporter, IFN-gamma induced, luminescence. AID 1317. inhibition, % at 5.7 µM. shares compounds with STAT3 inh-1;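 active means inhibition above the mean plus 3 SD of solvent-only control wells, limit set per screening run, cut at about 16% in these data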;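 further: 0% = DMSO with IFN-gamma and 100% = nifuroxazide control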
An asterisk follows results filed as active; nt = no result shown.

SMILES | STAT3 inh-1 | PPC-1+TRAIL kill | C8 TRAIL sens | HSP90 inh | STAT1 blocker | STAT3 activator | STAT3 inh-2 | NFkB inh STAT3ct | STAT1 inh 2
CC(Oc1ccc(Cl)cc1Cl)C(=O)Nc1ccc2oc(-c3ccncc3)nc2c1 (stereo not given) | 50* | 17 | 28 | 2 | -7 | 60 | 50* | 0 | -10
COc1cc(C(=O)N2CCN(c3ncnc4sc(C)c(C)c34)CC2)cc(OC)c1OC | 52* | 13 | 13 | 0 | 37* | 62 | 45* | 17* | 31*
Cc1ccc(C(=O)Nc2cccc(C(=O)O)c2)cc1S(=O)(=O)N1CCCCC1 | 55* | 28 | 32 | 2 | 22 | 58 | 13 | 14* | 18*
Cc1ccc(-c2nc3cc(NC(=O)C(C)C)ccc3o2)cc1 | 45* | 36 | 46 | 4 | -95 | 63 | -1 | -38 | -216
O=C(Cc1ccccc1)Nc1scc(-c2ccccc2)c1C(=O)N1CCOCC1 | -1 | 14 | 3 | -6 | 4 | 104 | nt | nt | nt
COc1ccc(CCNc2nnc(Sc3nnnn3-c3ccccc3)s2)cc1OC | 8 | -4 | -3 | -2 | 8 | 99 | nt | nt | nt
CC1(C(=O)NS(=O)(=O)c2cccc(OC(F)F)c2)CCN1C(=O)CCc1cccs1 (stereo not given) | nt | nt | -1 | nt | nt | nt | nt | nt | nt
COc1ccc(-c2csc(N3C(=N)SCC3=O)n2)cc1 | 50* | 26 | 21 | 0 | -72 | 62 | -14 | -37 | -191
Cc1csc(NC(=O)C2CCN(S(=O)(=O)c3cccs3)CC2)n1 | 13 | 13 | 8 | -2 | 1 | 95 | nt | nt | nt
Cc1cc2nc(N3C(=O)CNC3=S)sc2cc1C | 48* | 48 | 57* | 3 | -5 | 62 | 10 | -16 | -87
O=C(c1cccs1)N1CCc2ccccc21 | 11 | 19 | 23 | -2 | -43 | 94 | nt | nt | nt
COc1cc(C)c(Br)cc1S(=O)(=O)NCc1ccncc1 | 61* | 8 | 35 | 1 | 26 | 51 | 58* | 20* | 18*
COC(=O)c1ccc(NC(=O)Nc2ccccc2F)cc1 | 48* | 46 | 37 | 8 | -14 | 64 | 21 | -33 | -107
CCN(C(=O)c1ccc(C(C)(C)C)cc1)c1nnc(Cn2nnc3ccccc32)s1 | 86* | 10 | 34 | 9 | 22 | 27 | 85* | 31* | 15
C=CCOc1cccc(/C=N/NC(=O)CC(=O)NC2CCCCC2)c1 | nt | nt | 11 | -4 | nt | nt | nt | nt | nt
Cc1nc(-c2ccc(C(=O)Nc3cccc(Br)c3)cc2)cs1 | 88* | 40 | 78* | 10 | -27 | 26 | 81* | 8 | -144
COc1cccc(CN2CCN(c3nc4nonc4nc3NC3CC3)CC2)c1 | 11 | 1 | -4 | 6 | 8 | 97 | nt | nt | nt
CCOC(=O)c1ccc(NC(=O)c2ccc(CN3CCOCC3)cc2)cc1 | 68* | 1 | 26 | -2 | 7 | 45 | 69* | 12 | 7
O=C(/C=C/c1ccc(Cl)cc1)Nc1ccc(CN2CCOCC2)cc1 | 45* | 24 | 33 | 1 | 4 | 60 | 62* | 14* | 6
COc1ccc(-c2cc(C(=O)N3CCN(c4ccccc4O)CC3)c3ccccc3n2)cc1 | nt | nt | 63* | nt | nt | nt | nt | nt | nt
O=S(=O)(c1ccc(NC(=S)NC2CCCC2)cc1)N1CCCC1 | 6 | 8 | -1 | 3 | -4 | 100 | nt | nt | nt
N/N=C(\c1ccccc1)C12CN3CN(CN(C3)C1)C2 | -1 | 20 | -1 | 0 | -6 | 101 | nt | nt | nt
CCOc1ccc(-n2c(-c3ccc(OC)cc3)c[n+]3c2CCCCC3)cc1 | 85* | 18 | 41 | -5 | 25 | 29 | 87* | 15* | 33*
COc1cccc(CNC(=O)c2cc3c(C)nc4ccccc4c3o2)c1 | 46* | -8 | -5 | 0 | 14 | 68 | 23 | -2 | 2
